TAAR1 antagonist: human TAAR1 antagonism; Q96RJ0; CHO RD-HGA16 TAAR1, Fluo-8 calcium fluorescence, antagonist; inhibition, % at 3 µM; 1.5% of 360,000 active; AID 624466;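 active means inhibition above a per-plate cutoff, the mean inhibition of test compounds on that plate plus 3 SD, cut at about 49% in these data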;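 further: 0% = DMSO plus EC80 beta-PEA response and 100% = DMSO alone without agonist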
Target sequence (Q96RJ0 whole entry, looked up): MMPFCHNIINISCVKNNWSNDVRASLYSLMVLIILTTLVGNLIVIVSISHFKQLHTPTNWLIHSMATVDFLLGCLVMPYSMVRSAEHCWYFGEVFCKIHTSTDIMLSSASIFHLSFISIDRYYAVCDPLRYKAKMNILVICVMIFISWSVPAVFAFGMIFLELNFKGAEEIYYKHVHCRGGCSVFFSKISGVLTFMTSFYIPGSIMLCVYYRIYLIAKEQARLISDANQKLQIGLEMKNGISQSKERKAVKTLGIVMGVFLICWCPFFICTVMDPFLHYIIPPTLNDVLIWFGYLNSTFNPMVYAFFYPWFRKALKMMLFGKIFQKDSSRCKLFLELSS
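Test system – hTAAR1-expressing CHO RD-HGA16 cells, Gα16-coupled · Also added – β-PEA at EC80 concentration, post-compound challenge · Compound – 3 µM, single point · Incubation – dye loading 75 min at 37 °C, then 30 min room temperature · Measured by – Fluo-8 intracellular calcium dye fluorescence, real-time kinetic reads · Benchmarks – vehicle and agonist controls · Replicates – singlicate, one well per test compound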
OX1R antag-1: antagonists of human orexin 1 receptor (OX1R); O43613; OX1R-expressing cells, FRET antagonist read-out; inhibition, % at 6.6 µM; 1.8% of 330,000 active; AID 485270; in the data active means inhibition mostly above about 38%, no sharp cut-off; inactive means mostly below about 40%;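 further: 0% = agonist challenge alone and 100% = reference antagonist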
GPR7 antagonist: antagonists of human GPR7 (neuropeptides B/W receptor 1) | 1.1% of 290,000 active | inhibition, % at 4.4 µM | AID 1861 | GPR7-expressing cells, fluorescence antagonist assay; in the data active means inhibition above about 16%, passing the limit was not always enough;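 further: cells stimulated with the agonist NPW; 0% = agonist with vehicle and 100% = vehicle without agonist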
Target sequence (P48145 whole entry, looked up): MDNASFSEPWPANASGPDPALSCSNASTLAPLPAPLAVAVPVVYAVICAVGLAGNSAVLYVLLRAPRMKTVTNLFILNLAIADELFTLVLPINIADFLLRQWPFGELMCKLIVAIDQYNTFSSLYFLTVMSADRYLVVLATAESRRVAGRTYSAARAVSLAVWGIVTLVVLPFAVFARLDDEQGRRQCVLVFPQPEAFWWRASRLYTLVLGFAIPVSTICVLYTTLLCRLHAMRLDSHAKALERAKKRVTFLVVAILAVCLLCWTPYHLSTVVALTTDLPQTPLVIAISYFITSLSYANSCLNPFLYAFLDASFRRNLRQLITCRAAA
CHO parental Ca: signal in parental CHO cells, OX1R antagonist counter-screen | parental CHO-K1, ATP-induced calcium, Fluo-8 fluorescence | inhibition, % at 5.6 µM | 0.63% of 330,000 active;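 active means inhibition above that plate's mean sample inhibition plus 3 SD, cut at about 26% in these data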;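 further: 0% = ATP-challenged DMSO wells and 100% = DMSO wells without ATP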
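Assay system: parental CHO cells; Read-out basis: percent inhibition of ATP-evoked calcium rise, normalized to controls; Benchmarks: ATP and no-ATP DMSO wells; Compound dosing: single nominal dose of 5.6 µM per compound; Signal: Fluo-8 calcium dye fluorescence; Also added: ATP as calcium-mobilizing challenge; Repeats: singlicate.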
OX1R antag-2: antagonists of human orexin 1 receptor. CHO/OX1R cells, Fluo-8 calcium fluorescence, orexin A. 0.43% of 330,000 active. inhibition, % at 5 µM. O43613;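 active means inhibition above its plate's threshold, mean inhibition of all tested compounds on the plate plus 3 SD, cut at about 37% in these data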;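 further: 0% = orexin A challenge wells and 100% = SB-334867-A antagonist wells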
TAAR1 agonist: agonists of human TAAR1. CHO RD-HGA16 TAAR1, Fluo-8 calcium fluorescence; vehicle wells 0%, saturating PEA agonist 100%. Q96RJ0. 0.99% of 360,000 active. activation, % at 3 µM;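 active means activation above the mean activation of all test compounds in the run plus 3 SD, cut at about 38% in these data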
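Test system: RD-HGA16 (CHO) cells co-expressing Gα16 and hTAAR1 / Benchmarks: DMSO vehicle as 0%, PEA at EC100 as 100% / Repeats: no replicates (n 1) / Measure: % activation from peak over basal fluorescence ratio, DMSO-to-PEA scaled / Timing: 17-24 h plating, Fluo-8 75 min 37 °C, 30 min RT / Technique: kinetic Fluo-8 calcium fluorescence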
GPR7 antag conf: human GPR7 antagonism, confirmation assay; shares compounds with GPR7 antagonist; GPR7-expressing cells, calcium fluorescence antagonist mode; inhibition, % at 4.4 µM; 52% of 2,400 active; in the data active means inhibition above about 24%;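 further: stimulated with the GPR7 agonist NPW; 0% = agonist plus vehicle and 100% = vehicle alone without agonist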
MCHR1 antagonist: counter-screen for GPR7 antagonists: antagonists of human MCHR1. 62% of 2,400 active. inhibition, % at 4.4 µM. shares compounds with GPR7 antagonist. AID 2148. MCHR1-expressing cells, fluorescence antagonist assay; in the data active means inhibition above about 22%;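 further: 0% = vehicle with agonist and 100% = vehicle without agonist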
Numbers without * were called inactive. Only some compounds are listed: those with a hit (about 4.6% of all), similar ones and a draw of the others.

Screening Cc1cccc(C)c1NC(=O)CN(C)CC(=O)Nc1ccccc1Oc1ccccc1 returned TAAR1 antagonist 6, OX1R antag-1 21, GPR7 antagonist 32*, CHO parental Ca -20, OX1R antag-2 -10, TAAR1 agonist 7, GPR7 antag conf 26* and MCHR1 antagonist 26*.
c1ccc(CCc2nn3c(Cn4cnc5ccccc54)nnc3s2)cc1 was read as TAAR1 antagonist -12, OX1R antag-1 3, GPR7 antagonist 23*, CHO parental Ca -16, OX1R antag-2 -13, TAAR1 agonist 2, GPR7 antag conf 18 and MCHR1 antagonist 28*.
CCOC(=O)N[C@H](C(=O)N1CCC[C@H]1C(=O)NC1CCCC1)c1ccccc1 was read as TAAR1 antagonist -19 and TAAR1 agonist 1.
Screening CC(=O)Nc1ccc2ccccc2c1 returned OX1R antag-1 17, GPR7 antagonist 7, CHO parental Ca -4 and OX1R antag-2 6.
`COCCCN1C(=O)C(CC(=O)NCc2cccs2)CC(C(=O)N2CCCCCC2)=C1C` (centres undefined) gave TAAR1 antagonist -5 and TAAR1 agonist 0.
`CCN(CC(=O)Nc1cc(Cl)ccc1C)c1ncnc2sc(C)c(C)c12` gave TAAR1 antagonist 11, OX1R antag-1 25, GPR7 antagonist 23*, CHO parental Ca -16, OX1R antag-2 -22, TAAR1 agonist 2, GPR7 antag conf 11 and MCHR1 antagonist 44*.
For NC(=O)COc1ccc(C(=O)NCC2(N3CCOCC3)CCCCC2)cc1 the results were TAAR1 antagonist 4, OX1R antag-1 6, CHO parental Ca -12, OX1R antag-2 -2 and TAAR1 agonist 0.
For CC(=O)Nc1cc2c(cc1Cl)-c1ccccc1C2O (centres undefined) the results were TAAR1 antagonist -11 and TAAR1 agonist 2.
N=C(N)SCc1cn(-c2ccccc2)nc1-c1ccc(Br)cc1 was read as TAAR1 antagonist 47, GPR7 antagonist 26*, TAAR1 agonist 79*, GPR7 antag conf 63* and MCHR1 antagonist 89*.
For Cc1ccc(OCC(=O)NCc2cccnc2)cc1 the results were TAAR1 antagonist -5, OX1R antag-1 19, GPR7 antagonist 24*, CHO parental Ca -11, OX1R antag-2 -3, TAAR1 agonist 3, GPR7 antag conf -5 and MCHR1 antagonist 5.
`CCCn1c(O)c(N=NC(=O)c2cccnc2)c2cc(Br)ccc21` gave TAAR1 antagonist -22, OX1R antag-1 21, GPR7 antagonist 6, CHO parental Ca -7, OX1R antag-2 -10 and TAAR1 agonist 1.
Screening CCCNC(=O)c1cc(C2CCCCN2C(=O)c2ccc(OC)cc2)on1 (centres undefined) returned TAAR1 antagonist -17 and TAAR1 agonist 2.
O=C(CCN1C(=O)c2cccnc2C1=O)NC1CCCCCC1 was read as TAAR1 antagonist 7, OX1R antag-1 19, GPR7 antagonist -1, CHO parental Ca -3, OX1R antag-2 9 and TAAR1 agonist -1.
Screening Cc1ccc(S(=O)(=O)NCCOc2nc(N(C)C)nc(N3CCOCC3)n2)cc1 returned TAAR1 antagonist 6, OX1R antag-1 48*, GPR7 antagonist -9, CHO parental Ca -23, OX1R antag-2 -1 and TAAR1 agonist 9.
`O=C(OC1CCCCC1)c1cc2ccccc2oc1=O` gave TAAR1 antagonist 3, OX1R antag-1 13, GPR7 antagonist 1, CHO parental Ca -10, OX1R antag-2 -14 and TAAR1 agonist 6.
Screening COc1ccc(NC2CC(=O)N(C(C)C)C2=O)cc1 (centres undefined) returned TAAR1 antagonist -6, OX1R antag-1 -2, GPR7 antagonist 24*, CHO parental Ca -18, OX1R antag-2 -5, TAAR1 agonist 0, GPR7 antag conf -2 and MCHR1 antagonist 9.
`CNC(=O)C1C2C=CC3(O2)C1C(=O)N(C1CC1)C3C(=O)NCc1ccc(OC)cc1` (centres undefined) gave TAAR1 antagonist 10, OX1R antag-1 23, GPR7 antagonist 25*, CHO parental Ca 2, OX1R antag-2 -10, TAAR1 agonist 4, GPR7 antag conf -3 and MCHR1 antagonist -3.
COc1cccc(C(=O)Nc2ccc(-n3nncc3C(C)(C)C)cc2)c1 was read as TAAR1 antagonist -5, OX1R antag-1 20, GPR7 antagonist 0, CHO parental Ca -11, OX1R antag-2 -8 and TAAR1 agonist 3.
`Cc1ccc(-c2ccc(C3C(C#N)=C(N)Oc4n[nH]c(C)c43)o2)cc1` (centres undefined) gave TAAR1 antagonist 16, OX1R antag-1 18, GPR7 antagonist 26*, CHO parental Ca -6, OX1R antag-2 8, TAAR1 agonist 18, GPR7 antag conf 49* and MCHR1 antagonist 72*.
`C(=N/n1c2ccccc2c2ccccc21)/c1ccco1` gave TAAR1 antagonist -5, OX1R antag-1 7, GPR7 antagonist 26*, CHO parental Ca -35, OX1R antag-2 -19, TAAR1 agonist 17, GPR7 antag conf -12 and MCHR1 antagonist 10.
For COc1ccccc1/C=C(/NC(=O)c1ccccc1)C(=O)NCCN1CCOCC1 the results were TAAR1 antagonist 0, OX1R antag-1 5, GPR7 antagonist -12, CHO parental Ca -1, OX1R antag-2 -16 and TAAR1 agonist 0.
CC(C)S(=O)(=O)N[C@@H]1c2cc3c(cc2[C@H](c2ccccc2)[C@H]1C)OCO3 was read as TAAR1 antagonist 9 and TAAR1 agonist 15.
For CCC(=O)N/C(=N/c1nc(C)cc(C)n1)Nc1ccc(OC)cc1 the results were TAAR1 antagonist -3, OX1R antag-1 8, GPR7 antagonist 35*, CHO parental Ca -17, OX1R antag-2 2, TAAR1 agonist 6, GPR7 antag conf -4 and MCHR1 antagonist 17.
